Measurements from article PMC3057608 (Cancer research, 2011).
Read-outs that look alike come from different tables or passages of the source. Values belong to the compound of their own block, whether it stands above or below them.

What was measured:
[1] = biological target: T1, DNA-PKcs (Homo sapiens, UniProt P78527); test: DNA-PKcs kinase assay; format: biochemical; conditions: for DNA-PKcs inhibition by truncated/mutant/phosphorylated peptide derivatives: alanine scanning and mutant peptides, DNA-PKcs kinase activity (Fig. 6A)
[2] = biological target: T1, DNA-PKcs; test: ELISA of GNFRYLAPP/DNA-PKcs interaction; format: binding; conditions: pure DNA-PK, 1 μM ATP, sonicated DNA, 37°C 1 h, fluorescence read-out (Fig. 4B)
Outline: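 Bait wells: streptavidin plates coated with 100 ng biotinylated linearized pSP72 or 10 ng biotinylated test peptide (or biotinylated scrambled control), or adsorption plates coated with 250 units pure DNA-PK. After blocking, prey is added for 1 h at 37°C with 1 μM ATP, sonicated DNA (50 ng/μL) and protease/phosphatase inhibitors. Non-biotinylated test or scrambled peptide serves as competitor. DNA-PKcs is read with fluorophore-conjugated antibodies and peptide with FITC-streptavidin (1:500) on a fluorescence plate reader.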

[3] = biological target: T1, DNA-PKcs; test: Protease protection assay; format: biochemical; conditions: 10 μM, trypsin 0.01% 8 min 37°C, immunoblot (Fig. 4H)
[4] = test system: HCC1937 cells; test: Neutral comet assay, BRCA1-null cells; format: cell-based
[5] = test system: CAPAN1 cells; test: Neutral comet assay, BRCA2-null cells; format: cell-based
[6] = test system: HCC1937 cells; test: Clonogenic assay, BRCA1-null cells; format: cell-based
[7] = test system: CAPAN1 cells; test: Clonogenic assay, BRCA2-null cells; format: cell-based
[8] = test system: KS1767 cells; test: Nuclear focus formation after irradiation, DNA-PKcs +/+ cells; format: cell-based, human; conditions: 10 μM
Outline: (§1)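 Peptides at 10 μM are added to growth medium 72 h before irradiation or mock-irradiation (137Cs, 333 cGy per minute). Cells are grown on coverslips and fixed 3 min in ice-cold acetone:methanol 1:1 at set times after irradiation. They are blocked 1 h at room temperature in 5% goat serum, with primary reagents in 1% BSA overnight at 4°C and secondary reagents 1 h at room temperature. Foci are imaged by inverted fluorescence microscopy.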

[9] = test system: M059J cells; test: Nuclear focus formation after irradiation, DNA-PK -/- cells; format: cell-based; conditions: 10 μM, 1 h after 3 Gy, FITC-streptavidin (Fig. 5A left)
Outline: as §1

[10] = test system: Phosphorylated DNA-PKcs (T2609) in KS1767 cells; test: DNA-PKcs autophosphorylation; format: cell-based, human; conditions: KS1767, 10 μM, 30 minutes after 3 Gy (Fig. 5B)
Outline: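 Peptides, penetratin-fused test or scrambled control at 10 μM, are added to standard growth medium of KS1767 Kaposi sarcoma cells 72 h before irradiation or mock-irradiation. Irradiation uses a 137Cs source at 333 cGy per minute.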

Compound: COc1cc(C=O)c([N+](=O)[O-])cc1OC [DMNB, reference compound]
residual double-strand breaks by neutral comet assay [4]: increased residual double-strand breaks | residual double-strand breaks by neutral comet assay [5]: increased residual double-strand breaks | radiosensitivity by clonogenic assay [6]: increased radiosensitivity | radiosensitivity by clonogenic assay [7]: increased radiosensitivity

Compound: GSFRYL
DNA-PKcs inhibition by truncated/mutant/phosphorylated peptide derivatives [1]: abolished

Compound: GNFRYLAPP-pen
nuclear focus formation of biotinylated peptide ([8]; KS1767 (DNA-PKcs +/+), 1 h after 3 Gy, FITC-streptavidin (Fig. 5A left)): formed foci | resolution of peptide foci over time after irradiation ([8]; KS1767, 3 Gy, majority of cells retaining foci as late as 12 hours (Fig. 5A right)): slow resolution | nuclear focus formation of biotinylated peptide [9]: did not form foci | phosphorylated DNA-PKcs (T2609) signal after irradiation [10]: no signal was detected | residual double-strand breaks by neutral comet assay ([4]; HCC1937 (BRCA1-null), 10 μM, 72 h pre-incubation, 3 and 6 hours after 6 Gy (Fig. 5C)): increased residual double-strand breaks | residual double-strand breaks by neutral comet assay ([5]; CAPAN1 (BRCA2-null), 10 μM, 72 h pre-incubation, 3 and 6 hours after 6 Gy (Fig. 5C)): increased residual double-strand breaks | radiosensitivity by clonogenic assay ([6]; HCC1937 (BRCA1-null), 10 μM, 72 h pre-incubation (Fig. 5D-E)): increased radiosensitivity | radiosensitivity by clonogenic assay ([7]; CAPAN1 (BRCA2-null), 10 μM, 72 h pre-incubation (Fig. 5D-E)): increased radiosensitivity

Continued, in another order:

DNA-PKcs inhibition by truncated/mutant/phosphorylated peptide derivatives [1]: reestablished DNA-PKcs inhibition
Compound: GpSFRYL

interaction with DNA-PKcs by ELISA [2]: sufficient for attracting | phosphorylation of the peptide itself by DNA-PKcs ([1]; Fig. 4C): not phosphorylated | mode of DNA-PKcs inhibition ([1]; conclusion from binding, kinase and protease protection data): non-competitive inhibitor | effect on DNA-PKcs phosphorylation of its p53-derived consensus substrate ([1]; pure DNA-PK, increasing molar ratios of peptide to substrate (Fig. 4C)): progressively inhibited
Compound: GNFRYLAPP
effect on DNA-induced protection of DNA-PKcs from trypsin digestion [3]: prevented the protection from trypsin digestion

interaction with DNA-PKcs by ELISA [2]: no detectable interaction
Compound: RYPAGLPFL [scrambled peptide, reference compound]
